One series relates to Cryptococcus neoformans. The series is described as follows: Antifungal activity against Cryptococcus neoformans incubated for 72 hrs by broth micro dilution method. Type of series: functional.
In the next series the test system is Cryptococcus gattii. The series is described as follows: Antifungal activity against Cryptococcus gattii incubated for 72 hrs by broth micro dilution method. In kind it is functional.
For a further series, the system named is HepG2. The series is described as follows: Cytotoxicity against human HepG2 cells assessed as reduction in cell viability at 3 uM by CellTiter-Glo luminescent cell viability assay relative to control. In kind it is cell-based. To be noted: hepg2, 3 µM. On the technique in general: In ATP-based viability assays light output follows the ATP content of the culture.

For series [1], the target named is T1, GPI-anchored wall transfer protein 1 (Candida albicans (strain SC5314 / ATCC MYA-2876) (Yeast)) (UniProt Q873N2).
T1 sequence (whole entry): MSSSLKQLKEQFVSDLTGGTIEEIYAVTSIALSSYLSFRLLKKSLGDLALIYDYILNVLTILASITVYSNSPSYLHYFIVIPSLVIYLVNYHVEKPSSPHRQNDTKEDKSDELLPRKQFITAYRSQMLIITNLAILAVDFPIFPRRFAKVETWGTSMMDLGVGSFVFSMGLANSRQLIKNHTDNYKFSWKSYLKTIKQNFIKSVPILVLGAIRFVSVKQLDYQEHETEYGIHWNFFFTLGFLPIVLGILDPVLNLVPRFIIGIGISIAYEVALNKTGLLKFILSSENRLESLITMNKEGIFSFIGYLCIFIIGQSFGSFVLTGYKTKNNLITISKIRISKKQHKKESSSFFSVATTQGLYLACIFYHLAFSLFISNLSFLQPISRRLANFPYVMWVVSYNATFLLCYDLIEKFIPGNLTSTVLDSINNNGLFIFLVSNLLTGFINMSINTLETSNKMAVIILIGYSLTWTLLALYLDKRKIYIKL
Nature of the series: Antifungal activity against Candida albicans GWT1 expressed in Saccharomyces cerevisiae assessed as overexpression ratio. The gist of the method: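 MICs measured against S. cerevisiae strains expressing high and low levels of Gwt1. The value is the ratio of the two strains' MICs.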

The target of series [2] is T2, PIGW (glucosaminyl-phosphatidylinositol-acyltransferase) (Homo sapiens, UniProt Q7Z7B1).
T2 sequence (Q7Z7B1 whole entry): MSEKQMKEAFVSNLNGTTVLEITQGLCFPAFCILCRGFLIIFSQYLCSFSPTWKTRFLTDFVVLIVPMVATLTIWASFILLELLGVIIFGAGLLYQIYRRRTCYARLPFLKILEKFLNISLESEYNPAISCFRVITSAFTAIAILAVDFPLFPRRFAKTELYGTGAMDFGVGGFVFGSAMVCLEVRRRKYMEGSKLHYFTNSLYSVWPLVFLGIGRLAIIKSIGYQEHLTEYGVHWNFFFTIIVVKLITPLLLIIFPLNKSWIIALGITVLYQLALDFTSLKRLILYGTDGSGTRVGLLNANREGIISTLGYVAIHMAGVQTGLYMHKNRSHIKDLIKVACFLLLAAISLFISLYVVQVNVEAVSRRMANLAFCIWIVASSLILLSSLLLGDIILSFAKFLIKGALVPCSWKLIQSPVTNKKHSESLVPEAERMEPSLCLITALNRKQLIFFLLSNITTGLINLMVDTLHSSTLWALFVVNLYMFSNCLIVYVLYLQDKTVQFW
The series is described as follows: Inhibition of human PIGW expressed in Saccharomyces cerevisiae at 16 uM by spectrophotometric analysis relative to control. Particulars: Saccharomyces cerevisiae expressing human PIGW.

A short description of series [3]: Half life in human liver microsomes at 1 uM preincubated for 5 mins followed by NADPH addition and measured for 45 mins by LC/MS analysis. In kind it is ADME, Microsome. Particulars: for t1/2: microsomes, 0.75 h, 1 µM. A general note: Liver microsomes are vesicles of endoplasmic reticulum, rich in cytochrome P450 enzymes.

The structures appear in SMILES notation. In brackets after ≈: the same amount, converted by molar mass. A value given as a limit tells only on which side of the number the result lay.

Consider 33 molecules from ChEMBL document CHEMBL4406888, “Synthesis of analogs of the Gwt1 inhibitor manogepix (APX001A) and in vitro evaluation against Cryptococcus spp” (Bioorg Med Chem Lett, 2019).

For `Nc1ncccc1-c1cc(Cc2ccc(Cc3cccc(F)n3)cc2)no1`, the figures for the MIC with Cryptococcus neoformans and with Cryptococcus gattii were 0.031 µg/mL (≈ 0.086 µM) and 0.016 µg/mL (≈ 0.0444 µM), respectively.

On to `Nc1ncccc1-c1cc(Cc2ccc(CCc3ccccc3)cc2)no1`, for which the MIC in the series on Cryptococcus neoformans and with Cryptococcus gattii was 0.5 µg/mL (≈ 1.41 µM) in each case.

`Nc1ncccc1-c1cc(Cc2ccc(OCc3ccoc3)nc2)no1`: the MIC (usually the smallest concentration in the dilution series that meets the test's criterion for growth inhibition) stood at 0.016 µg/mL (≈ 0.0459 µM) in the series on Cryptococcus neoformans and 0.031 µg/mL (≈ 0.089 µM) against Cryptococcus gattii.

With `Nc1ncccc1-c1cc(Cc2ccc(OCC3CC3)nc2)no1`, the MIC in the series on Cryptococcus neoformans was found to be 0.031 µg/mL (≈ 0.0962 µM); against Cryptococcus gattii, 0.016 µg/mL (≈ 0.0496 µM).

`Nc1ncccc1-c1cc(Cc2ccc(Oc3cccc(F)n3)cc2)no1`: the minimum inhibitory concentration (MIC) with Cryptococcus neoformans worked out at 0.008 µg/mL (≈ 0.0221 µM); against Cryptococcus gattii, 0.004 µg/mL (≈ 0.011 µM). In the series with HepG2, the “Cell viability (% of control)” value is reported as 93%. In addition, in series [1], the Ratio came out at 16. In series [2], the inhibition (commonly how much of the control response was suppressed) at 16 µM worked out at 0%. The same molecule yielded a t1/2 in series [3] of 43 min.

With `Nc1ncccc1-c1cc(Cc2ccc(Cc3ccco3)cc2)no1`, the MIC against Cryptococcus neoformans and in the series on Cryptococcus gattii was 0.016 µg/mL (≈ 0.0483 µM) in each case. This molecule also came in with a t1/2 in series [3] of 3.15 min.

In the case of `Nc1ncccc1-c1cc(Cc2ccc(OCCc3cccc(F)c3)nc2)no1`, the minimal inhibitory concentration (MIC) in the series with Cryptococcus neoformans and against Cryptococcus gattii was 0.063 µg/mL (≈ 0.161 µM) throughout.

As to `Nc1ncccc1-c1cc(Cc2ccc(Oc3ccccc3F)nc2)no1`, the MIC came out at 0.016 µg/mL (≈ 0.0442 µM) against Cryptococcus neoformans and 0.031 µg/mL (≈ 0.0855 µM) in the series with Cryptococcus gattii.

With `Nc1ncccc1-c1cc(Cc2ccnc(OCc3cccc(F)c3)c2)no1`, the MIC in the series on Cryptococcus neoformans and against Cryptococcus gattii was 0.031 µg/mL (≈ 0.0824 µM) each time.

For `Nc1ncccc1-c1cc(Cc2ccc(Oc3cccc(F)c3)nc2)no1`, the minimal inhibitory concentration (MIC) was 0.008 µg/mL (≈ 0.0221 µM) with Cryptococcus neoformans and 0.016 µg/mL (≈ 0.0442 µM) in the series on Cryptococcus gattii. Moreover, the “Cell viability (% of control)” value in the series with HepG2 was found to be 102%. Besides, in series [1], the Ratio was determined as 8. In addition, in series [2], the inhibition at 16 µM was 0%. For the same molecule, the t1/2 in series [3] is given as 93.9 min.

As for `Nc1ncccc1-c1cc(Cc2ccc(OCc3cccc(F)c3)nc2)no1`, the MIC with Cryptococcus neoformans and in the series with Cryptococcus gattii was 0.016 µg/mL (≈ 0.0425 µM) in each case. Further, the “Cell viability (% of control)” value in the series with HepG2 is on record as 97%. In addition, the Ratio in series [1] came to 8. For the same molecule, in series [2], 16 µM produced 5% inhibition. This molecule gave a t1/2 in series [3] of 62.3 min.

Consider `Nc1ncccc1-c1cc(Cc2ccc(OCC3CCC3)nc2)no1`, for which the values for the MIC with Cryptococcus neoformans and against Cryptococcus gattii were 0.016 µg/mL (≈ 0.0476 µM) and 0.008 µg/mL (≈ 0.0238 µM), respectively. This molecule also registered a t1/2 in series [3] of 4.65 min.

With `Nc1ncccc1-c1cc(Cc2ccc(OCc3ccccc3)cc2)no1`, the MIC in the series with Cryptococcus neoformans and in the series on Cryptococcus gattii was 0.031 µg/mL (≈ 0.0867 µM) in each case.

With `Nc1ncccc1-c1cc(Cc2ccc(Oc3ccccn3)cc2)no1`, the minimum inhibitory concentration (MIC) in the series on Cryptococcus neoformans stood at 0.016 µg/mL (≈ 0.0465 µM); against Cryptococcus gattii, 0.008 µg/mL (≈ 0.0232 µM). For the same molecule, the “Cell viability (% of control)” value with HepG2 worked out at 77%. The same molecule came in with a t1/2 in series [3] of 61.5 min.

`Nc1ncccc1-c1cc(Cc2ccc(COc3ccccc3)cc2)no1`: the MIC was found to be 0.125 µg/mL (≈ 0.35 µM) in the series with Cryptococcus neoformans and 0.063 µg/mL (≈ 0.176 µM) against Cryptococcus gattii.

For `Nc1ncccc1-c1cc(Cc2ccc(OCc3cccc(Cl)c3)nc2)no1`, the minimal inhibitory concentration (MIC) with Cryptococcus neoformans and in the series on Cryptococcus gattii was 0.016 µg/mL (≈ 0.0407 µM) in each case. For the same molecule, in the series on HepG2, the “Cell viability (% of control)” value amounted to 98%. Besides, the Ratio in series [1] is 4. In series [2], this molecule showed an inhibition at 16 µM of 80%.

On to `Nc1ncccc1-c1cc(Cc2ccc(CNc3ccccc3)cc2)no1`, for which the values for the MIC against Cryptococcus neoformans and in the series on Cryptococcus gattii were 0.125 µg/mL (≈ 0.351 µM) and 0.063 µg/mL (≈ 0.177 µM), respectively.

For `Nc1ncccc1-c1cc(Cc2ccc(OCc3ccncc3)nc2)no1`, the minimal inhibitory concentration (MIC) against Cryptococcus neoformans and with Cryptococcus gattii was 0.008 µg/mL (≈ 0.0223 µM) each time. For the same molecule, the t1/2 in series [3] is listed as 20.3 min.

Regarding `Nc1ncccc1-c1cc(Cc2ccc(Cc3ccc(F)o3)cc2)no1`, the MIC against Cryptococcus neoformans and against Cryptococcus gattii was 0.016 µg/mL (≈ 0.0458 µM) in each case. This molecule also yielded a t1/2 in series [3] of 14.4 min.

As for `O=C(c1ccc(F)cc1)C1CCN(CCn2c(=O)[nH]c3ccccc3c2=O)CC1` [KETANSERIN], the half-life (as a rule, the time in which the quantity being followed falls by half) at 1 µM in series [3] (liver microsomes) is 40.8 min.

Turning to `Nc1ncccc1-c1cc(Cc2ccc(OCc3ccncc3)cc2)no1`, the MIC in the series on Cryptococcus neoformans came to 0.016 µg/mL (≈ 0.0446 µM); in the series with Cryptococcus gattii, 0.008 µg/mL (≈ 0.0223 µM). In addition, in series [3], the t1/2 is on record as 17.3 min.

Turning to `Nc1ncccc1-c1cc(Cc2ccc(OCc3ccccc3F)nc2)no1`, the minimum inhibitory concentration (MIC) in the series on Cryptococcus neoformans and against Cryptococcus gattii was 0.031 µg/mL (≈ 0.0824 µM) in each case.

Take `Nc1ncccc1-c1cc(Cc2ccnc(OCCc3cccc(F)c3)c2)no1`: the MIC in the series with Cryptococcus neoformans turned out to be 0.5 µg/mL (≈ 1.28 µM); in the series on Cryptococcus gattii, 1 µg/mL (≈ 2.56 µM).

For the molecule `Nc1ncccc1-c1cc(Cc2ccc(OCCc3ccccc3F)nc2)no1`, the minimal inhibitory concentration (MIC) with Cryptococcus neoformans and with Cryptococcus gattii was 0.031 µg/mL (≈ 0.0794 µM) throughout.

As for `CC(Oc1ccc(Cc2cc(-c3cccnc3N)on2)cn1)c1ccccc1F` (configuration not stated), the MIC in the series with Cryptococcus neoformans is 0.25 µg/mL (≈ 0.64 µM); against Cryptococcus gattii, 0.5 µg/mL (≈ 1.28 µM).

On to `Nc1ncccc1-c1cc(Cc2ccc(Cc3ccccc3)cc2)no1`, for which the figures for the minimal inhibitory concentration (MIC) with Cryptococcus neoformans and in the series with Cryptococcus gattii were 0.031 µg/mL (≈ 0.0908 µM) and 0.008 µg/mL (≈ 0.0234 µM), respectively.

Take `Nc1ncccc1-c1cc(Cc2ccc(CNCc3ccn[nH]3)cc2)no1`: the MIC against Cryptococcus neoformans and with Cryptococcus gattii was over 4 µg/mL in each case.

`Nc1ncccc1-c1cc(Cc2ccc(CNc3cccc(F)n3)cc2)no1`: the minimum inhibitory concentration (MIC) against Cryptococcus neoformans and against Cryptococcus gattii was 0.25 µg/mL (≈ 0.666 µM) in each case.

On to `Nc1ncccc1-c1cc(Cc2ccc(COc3ccccn3)cc2)no1` [MANOGEPIX], for which the MIC in the series on Cryptococcus neoformans was determined as 0.25 µg/mL (≈ 0.698 µM); against Cryptococcus gattii it was 0.125 µg/mL (≈ 0.349 µM). Further, the “Cell viability (% of control)” value with HepG2 came out at 98%. In series [1], the Ratio stood at 8. This molecule gave an inhibition at 16 µM in series [2] of 0%. This molecule also had a t1/2 in series [3] of 49.9 min.

As to `Cc1occc1COc1ccc(Cc2cc(-c3cccnc3N)on2)cn1`, the minimal inhibitory concentration (MIC) in the series on Cryptococcus neoformans and against Cryptococcus gattii was 2 µg/mL (≈ 5.52 µM) each time.

`Nc1ncccc1-c1cc(Cc2ccc(Nc3ccccc3F)nc2)no1`: the minimal inhibitory concentration (MIC) in the series on Cryptococcus neoformans and in the series on Cryptococcus gattii was 0.016 µg/mL (≈ 0.0443 µM) throughout. For the same molecule, the t1/2 in series [3] is 37.1 min.

`Nc1ncccc1-c1cc(Cc2ccc(Cn3cccn3)cc2)no1`: the minimum inhibitory concentration (MIC) with Cryptococcus neoformans amounted to 0.25 µg/mL (≈ 0.754 µM); against Cryptococcus gattii, 0.063 µg/mL (≈ 0.19 µM).

For `Cc1nccc(NCc2ccc(Cc3cc(-c4cccnc4N)on3)cc2)n1`, the MIC with Cryptococcus neoformans and in the series on Cryptococcus gattii was over 4 µg/mL in each case.
